Source: ChEMBL document CHEMBL1142894, “Preparation of 5-aryl-3-alkylthio-l,2,4-triazoles and corresponding sulfones with antiinflammatory-analgesic activity” (Bioorg Med Chem, 2007)
Calls of active or inactive are those of the source. No cut-off for these calls is given here.

Experiments:
[1] = test system: Mus musculus; experiment: Antiinflammatory activity against carrageenan-induced paw edema in Swiss albino mouse assessed as swelling thickness at 100 mg/kg, po after 90 mins; type: functional
Summary of the method: (§1)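 Oral dosing in 0.5% CMC; vehicle to controls. Then carrageenan (0.5 mg/25 ll, freshly suspended in 154 mM saline) injected into the right hind paw subplantar tissue; saline into the left paw. Right-left footpad thickness difference measured by dial gauge calliper every 90 min over 6 h. Inhibition % is relative to vehicle control. n = 6; mean ± SEM.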

[2] = test system: Mus musculus; experiment: Antiinflammatory activity against carrageenan-induced paw edema in Swiss albino mouse assessed as swelling thickness at 100 mg/kg, po after 180 mins; type: functional; summary of the method: as §1
[3] = test system: Mus musculus; experiment: Antiinflammatory activity against carrageenan-induced paw edema in Swiss albino mouse assessed as swelling thickness at 100 mg/kg, po after 270 mins; type: functional; summary of the method: as §1
[4] = test system: Mus musculus; experiment: Antiinflammatory activity against carrageenan-induced paw edema in Swiss albino mouse assessed as swelling thickness at 100 mg/kg, po after 360 mins; type: functional; summary of the method: as §1
[5] = test system: Mus musculus; experiment: Inhibition of carrageenan-induced paw edema in Swiss albino mouse at 100 mg/kg, po after 90 mins relative to control; type: functional; settings: 1.5 h; summary of the method: as §1
[6] = test system: Mus musculus; experiment: Inhibition of carrageenan-induced paw edema in Swiss albino mouse at 100 mg/kg, po after 180 mins relative to control; type: functional; settings: 3 h; summary of the method: as §1
[7] = test system: Mus musculus; experiment: Inhibition of carrageenan-induced paw edema in Swiss albino mouse at 100 mg/kg, po after 270 mins relative to control; type: functional; settings: 4.5 h; summary of the method: as §1
[8] = test system: Mus musculus; experiment: Inhibition of carrageenan-induced paw edema in Swiss albino mouse at 100 mg/kg, po after 360 mins relative to control; type: functional; settings: 6 h; summary of the method: as §1
[9] = test system: Mus musculus; experiment: Antiinflammatory activity in Swiss albino mouse assessed as inhibition of carrageenan-induced paw edema at 50 mg/kg, po; type: functional
[10] = test system: Mus musculus; experiment: Analgesic activity against p-benzoquinone-induced abdominal constriction in Swiss albino mouse assessed as number of writhings at 25 mg/kg, po; type: functional, Abdomen
Summary of the method: (§2)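 Test samples given orally in 0.5% CMC; vehicle to controls. 60 min later, 2.5% (v/v) p-benzoquinone in distilled water, 0.1 ml/10 g, given i.p. Mice housed singly; writhes counted for 15 min starting 5 min after injection. Activity is % change from vehicle controls. n = 6; mean ± SEM.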

[11] = test system: Mus musculus; experiment: Analgesic activity against p-benzoquinone-induced abdominal constriction in Swiss albino mouse assessed as number of writhings at 50 mg/kg, po; type: functional, Abdomen; summary of the method: as §2
[12] = test system: Mus musculus; experiment: Analgesic activity against p-benzoquinone-induced abdominal constriction in Swiss albino mouse assessed as number of writhings at 100 mg/kg, po; type: functional, Abdomen; summary of the method: as §2
[13] = test system: Mus musculus; experiment: Analgesic activity against p-benzoquinone-induced abdominal constriction in Swiss albino mouse assessed as number of writhings at 200 mg/kg, po; type: functional, Abdomen; summary of the method: as §2
[14] = test system: Mus musculus; experiment: Inhibition of p-benzoquinone-induced writhing in Swiss albino mouse at 25 mg/kg, po relative to control; type: functional
Summary of the method: (§3)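 Mice, n = 6 per group, dosed orally with a suspension in 0.5% sodium CMC. 60 min later, 0.1 ml/10 g of 2.5% […] p-benzoquinone in distilled water given ip. Abdominal writhes counted per animal for 15 min, starting 5 min after injection. Expressed as % change in mean writhing count versus vehicle controls.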

[15] = test system: Mus musculus; experiment: Inhibition of p-benzoquinone-induced writhing in Swiss albino mouse at 50 mg/kg, po relative to control; type: functional; summary of the method: as §3
[16] = test system: Mus musculus; experiment: Inhibition of p-benzoquinone-induced writhing in Swiss albino mouse at 100 mg/kg, po relative to control; type: functional; summary of the method: as §3
[17] = test system: Mus musculus; experiment: Inhibition of p-benzoquinone-induced writhing in Swiss albino mouse at 200 mg/kg, po relative to control; type: functional; summary of the method: as §3
[18] = test system: Mus musculus; experiment: Gastric-ulcerogenic effect in Swiss albino mouse assessed as lesions at 25 mg/kg, po; type: functional, organism-based; parameters: dose 25 mg/kg
Summary of the method: (§4)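 Mice killed under deep ether anesthesia 3 h after the writhing test; the oral dose in 0.5% CMC was the one used in that test. Stomachs removed, opened along the great curvature and examined under a dissecting microscope for lesions or bleeding. Reported as ratio of ulceration; n = 6.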

[19] = test system: Mus musculus; experiment: Gastric-ulcerogenic effect in Swiss albino mouse assessed as lesions at 50 mg/kg, po; type: functional, organism-based; parameters: dose 50 mg/kg; summary of the method: as §4
[20] = test system: Mus musculus; experiment: Gastric-ulcerogenic effect in Swiss albino mouse assessed as lesions at 100 mg/kg, po; type: functional, organism-based; parameters: dose 100 mg/kg; summary of the method: as §4
[21] = test system: Mus musculus; experiment: Antiinflammatory activity against carrageenan-induced paw edema in Swiss albino mouse assessed as swelling thickness at 25 mg/kg, po after 90 mins; type: functional; summary of the method: as §1
[22] = test system: Mus musculus; experiment: Antiinflammatory activity against carrageenan-induced paw edema in Swiss albino mouse assessed as swelling thickness at 25 mg/kg, po after 180 mins; type: functional; summary of the method: as §1
[23] = test system: Mus musculus; experiment: Antiinflammatory activity against carrageenan-induced paw edema in Swiss albino mouse assessed as swelling thickness at 25 mg/kg, po after 270 mins; type: functional; summary of the method: as §1
[24] = test system: Mus musculus; experiment: Antiinflammatory activity against carrageenan-induced paw edema in Swiss albino mouse assessed as swelling thickness at 25 mg/kg, po after 360 mins; type: functional; summary of the method: as §1
[25] = test system: Mus musculus; experiment: Antiinflammatory activity against carrageenan-induced paw edema in Swiss albino mouse assessed as swelling thickness at 50 mg/kg, po after 180 mins; type: functional; summary of the method: as §1
[26] = test system: Mus musculus; experiment: Antiinflammatory activity against carrageenan-induced paw edema in Swiss albino mouse assessed as swelling thickness at 50 mg/kg, po after 270 mins; type: functional; summary of the method: as §1
[27] = test system: Mus musculus; experiment: Antiinflammatory activity against carrageenan-induced paw edema in Swiss albino mouse assessed as swelling thickness at 50 mg/kg, po after 360 mins; type: functional; summary of the method: as §1
[28] = test system: Mus musculus; experiment: Antiinflammatory activity against carrageenan-induced paw edema in Swiss albino mouse assessed as swelling thickness at 200 mg/kg, po after 90 mins; type: functional; summary of the method: as §1
[29] = test system: Mus musculus; experiment: Antiinflammatory activity against carrageenan-induced paw edema in Swiss albino mouse assessed as swelling thickness at 200 mg/kg, po after 180 mins; type: functional; summary of the method: as §1
[30] = test system: Mus musculus; experiment: Antiinflammatory activity against carrageenan-induced paw edema in Swiss albino mouse assessed as swelling thickness at 200 mg/kg, po after 270 mins; type: functional; summary of the method: as §1
[31] = test system: Mus musculus; experiment: Antiinflammatory activity against carrageenan-induced paw edema in Swiss albino mouse assessed as swelling thickness at 200 mg/kg, po after 360 mins; type: functional; summary of the method: as §1
[32] = test system: Mus musculus; experiment: Inhibition of carrageenan-induced paw edema in Swiss albino mouse at 25 mg/kg, po after 90 mins relative to control; type: functional; settings: 1.5 h; summary of the method: as §1
[33] = test system: Mus musculus; experiment: Inhibition of carrageenan-induced paw edema in Swiss albino mouse at 25 mg/kg, po after 180 mins relative to control; type: functional; settings: 3 h; summary of the method: as §1
[34] = test system: Mus musculus; experiment: Inhibition of carrageenan-induced paw edema in Swiss albino mouse at 25 mg/kg, po after 270 mins relative to control; type: functional; settings: 4.5 h; summary of the method: as §1
[35] = test system: Mus musculus; experiment: Inhibition of carrageenan-induced paw edema in Swiss albino mouse at 25 mg/kg, po after 360 mins relative to control; type: functional; settings: 6 h; summary of the method: as §1
[36] = test system: Mus musculus; experiment: Inhibition of carrageenan-induced paw edema in Swiss albino mouse at 50 mg/kg, po after 90 mins relative to control; type: functional; settings: 1.5 h
Summary of the method: (§5)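 Mice, n = 6 per group. Test agent given orally as a suspension in 0.5% sodium CMC in distilled water; controls received vehicle only. Afterwards, 0.5 mg/25 ll carrageenan in saline (154 mM NaCl) injected subplantar into the right hind paw, saline into the left. Right-minus-left footpad thickness measured by dial gauge caliper every 90 min for 6 h. Inhibition is relative to vehicle-control group means.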

[37] = test system: Mus musculus; experiment: Inhibition of carrageenan-induced paw edema in Swiss albino mouse at 50 mg/kg, po after 180 mins relative to control; type: functional; settings: 3 h; summary of the method: as §1
[38] = test system: Mus musculus; experiment: Inhibition of carrageenan-induced paw edema in Swiss albino mouse at 50 mg/kg, po after 270 mins relative to control; type: functional; settings: 4.5 h; summary of the method: as §5
[39] = test system: Mus musculus; experiment: Inhibition of carrageenan-induced paw edema in Swiss albino mouse at 50 mg/kg, po after 360 mins relative to control; type: functional; settings: 6 h; summary of the method: as §5
[40] = test system: Mus musculus; experiment: Inhibition of carrageenan-induced paw edema in Swiss albino mouse at 200 mg/kg, po after 90 mins relative to control; type: functional; settings: 1.5 h; summary of the method: as §1
[41] = test system: Mus musculus; experiment: Inhibition of carrageenan-induced paw edema in Swiss albino mouse at 200 mg/kg, po after 180 mins relative to control; type: functional; settings: 3 h; summary of the method: as §1
[42] = test system: Mus musculus; experiment: Inhibition of carrageenan-induced paw edema in Swiss albino mouse at 200 mg/kg, po after 270 mins relative to control; type: functional; settings: 4.5 h; summary of the method: as §1
[43] = test system: Mus musculus; experiment: Inhibition of carrageenan-induced paw edema in Swiss albino mouse at 200 mg/kg, po after 360 mins relative to control; type: functional; settings: 6 h; summary of the method: as §1
[44] = test system: Mus musculus; experiment: Acute toxicity in Swiss albino mouse assessed as lethal effect at 25 mg/kg/day, po after 72 hrs; type: organism-based; parameters: route oral; settings: in vivo
Summary of the method: (§6)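 Oral single dose suspended in 0.5% carboxymethylcellulose, given after a 24 h fast; food and water returned 1 h after dosing. Vehicle-only controls. Mice observed at 1 h, then once daily for 72 h, for toxic signs and mortality.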

[45] = test system: Mus musculus; experiment: Acute toxicity in Swiss albino mouse assessed as lethal effect at 50 mg/kg/day, po after 72 hrs; type: organism-based; parameters: route oral; settings: in vivo; summary of the method: as §6
[46] = test system: Mus musculus; experiment: Acute toxicity in Swiss albino mouse assessed as lethal effect at 100 mg/kg/day, po after 72 hrs; type: organism-based; parameters: route oral; settings: in vivo; summary of the method: as §6
[47] = test system: Mus musculus; experiment: Acute toxicity in Swiss albino mouse assessed as lethal effect at 200 mg/kg/day, po after 72 hrs; type: organism-based; parameters: route oral; settings: in vivo; summary of the method: as §6
[48] = test system: Mus musculus; experiment: Antiinflammatory activity against carrageenan-induced paw edema in Swiss albino mouse assessed as swelling thickness at 50 mg/kg, po after 90 mins; type: functional; summary of the method: as §1

CCS(=O)(=O)c1nc(-c2ccc(Cl)cc2)n[nH]1
Activity [1]: 27.2 10^-2mm | Activity [2]: 31 10^-2mm | Activity [3]: 34.5 10^-2mm | Activity [4]: 35.3 10^-2mm | inhibition in vivo at 100 mg/kg [5]: 39.3% | inhibition in vivo at 100 mg/kg [6]: 39.8% | inhibition in vivo at 100 mg/kg [7]: 41.3% | inhibition in vivo at 100 mg/kg [8]: 48.7% | inhibition in vivo at 50 mg/kg [9]: 40.2% | Activity [10]: 37.8 | Activity [11]: 20.8 | Activity [12]: 20.4 | Activity [13]: 44.1 | inhibition in vivo at 25 mg/kg [14]: 26.5% | inhibition in vivo at 50 mg/kg [15]: 59.5% | inhibition in vivo at 100 mg/kg [16]: 56.9% | inhibition in vivo at 200 mg/kg [17]: 18.5% | Activity [18]: Active | Activity [19]: Active | Activity [20]: Active | Activity [21]: 45.8 10^-2mm | Activity [22]: 49.6 10^-2mm | Activity [23]: 57.9 10^-2mm | Activity [24]: 61.2 10^-2mm | Activity [25]: 36.1 10^-2mm | Activity [26]: 37.2 10^-2mm | Activity [27]: 39.4 10^-2mm | Activity [28]: 45.5 10^-2mm | Activity [29]: 48.9 10^-2mm | Activity [30]: 55.4 10^-2mm | Activity [31]: 58.4 10^-2mm | inhibition in vivo at 25 mg/kg [32]: 13.9% | inhibition in vivo at 25 mg/kg [33]: 16.5% | inhibition in vivo at 25 mg/kg [34]: 10.6% | inhibition in vivo at 25 mg/kg [35]: 15% | inhibition in vivo at 50 mg/kg [36]: 33.5% | inhibition in vivo at 50 mg/kg [37]: 39.2% | inhibition in vivo at 50 mg/kg [38]: 42.6% | inhibition in vivo at 50 mg/kg [39]: 45.3% | inhibition in vivo at 200 mg/kg [40]: 14.5% | inhibition in vivo at 200 mg/kg [41]: 17.7% | inhibition in vivo at 200 mg/kg [42]: 14.5% | inhibition in vivo at 200 mg/kg [43]: 18.9% | Activity [44]: Non-toxic | Activity [45]: Non-toxic | Activity [46]: Non-toxic | Activity [47]: Non-toxic | Activity [48]: 35.4 10^-2mm
